The text below walks through data of PMC8026699 (Cancer research, 2021).

In brackets after ≈: the same amount, converted by molar mass.

Data set [1] can be described thus: Body weight in tumor xenograft studies. Format: in vivo, mouse. As to conditions: 100 mg/kg daily IP or oral gavage vs vehicle. Put shortly: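 Female NSG mice, 5–6 weeks old, carried subcutaneous tumours in PBS:Matrigel (BT474 with a 17β-estradiol pellet; MDA-MB-468, WHIM12, A7C11, Brpkp110) or BT474 mammary fat-pad orthografts. After tumour establishment, mice were randomized and dosed daily by IP injection or oral gavage. Groups received vehicle (10% DMSO, 20% solutol, 70% water containing 0.5% Tween20) or test compound at 100 mg/kg.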

Data set [2] can be described thus: Water solubility in PBS. Format: physicochemical. The note with it: PBS buffer, pH 7.4. Put shortly: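 10 mg test compound in 1 mL PBS pH 7.4, sonicated 30 min, vortexed 30 min at low speed, then left 16–24 h at room temperature. Filtered (0.22 μm) and 10-fold serially diluted in triplicate in ACN:water (1:1). Internal standard added; LC-MS/MS quantitation against a five-standard calibration curve.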

Data set [3] concerns the target recombinant human ACSS2 (Homo sapiens, UniProt Q9NR19). The data set can be described thus: TranScreener AMP biochemical assay of ACSS2 activity. The note with it: ratio of IC50 values. The procedure, abridged: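 Recombinant human ACSS2 at 3 nM in 30 mM HEPES pH 7.4, 140 mM NaCl, 2 mM MgCl2, 2 mM DTT, 0.005% Brij35. Test compound serially diluted in DMSO. Final substrates: 5 mM acetate, 50 μM ATP, 5 μM CoA; 120 min incubation. AMP detected by Tb-anti-AMP antibody/tracer TR-FRET after 30 min. Percent inhibition normalized to no-enzyme (100%) and DMSO (0%) wells; IC50 curves fitted from replicates.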

Data set [4] can be described thus: Mouse liver microsomal stability. Type of data set: in vitro ADME. The note with it: 0.5 μM compound, 0.5 mg/mL microsomes; compared with VY-3-249. Put shortly: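 Incubations: 0.5 μM compound, 0.5 mg/mL liver microsomes, NADPH-regenerating system, potassium phosphate pH 7.4. Timed aliquots quenched in acetonitrile with internal standard; no-cofactor controls run. LC-MS/MS analyte/internal-standard peak-area ratios. Elimination constant fitted by nonlinear regression; t1/2 from k = 0.693/t1/2. CLint scaled with 48 (mouse) or 39.7 (human) mg protein/g liver. n = 1.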
(In general: Liver microsomes are vesicles of endoplasmic reticulum, rich in cytochrome P450 enzymes.)

The subject of data set [5] is sgACSS2 Brpkp110 tumors. Nature of the data set: sgACSS2 Brpkp110 tumor growth in mice. Type of data set: in vivo, mouse. The note with it: sgACSS2 Brpkp110 (ACSS2 knockout) tumors. The procedure, abridged: (§1)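 Parental or CRISPR-Cas9 sgAcss2 cells (lentiviral, blasticidin-selected pools) implanted subcutaneously into 5–6-week-old female NSG mice in PBS:Matrigel: A7C11 at 5×10^5, Brpkp110 at 5×10^5. Calipers read tumors three times weekly. Volume = (L × W²)/2, L being the longer measurement; not blinded.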

Data set [6] can be described thus: Pharmacokinetic analysis in CD-1 mice. Type of data set: in vivo, mouse. The note with it: oral gavage 30 mg/kg, intravenous 2 mg/kg, intraperitoneal 10 mg/kg. The procedure, abridged: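 Formulation: 10% DMSO, 10% Solutol, 80% PBS. Dosing in CD-1 mice based on 28 g average weight. Three mice per time point; trunk blood collected into K2-EDTA and kept on wet ice until centrifugation. Plasma extracted in acetonitrile/water with tolbutamide internal standard, centrifuged, supernatant analysed by LC-MS. Mean ± S.D.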

The target of data set [7] is T1, recombinant human ACSS1 (Homo sapiens, UniProt Q9NUB1).
T1 sequence (Q9NUB1 38-689): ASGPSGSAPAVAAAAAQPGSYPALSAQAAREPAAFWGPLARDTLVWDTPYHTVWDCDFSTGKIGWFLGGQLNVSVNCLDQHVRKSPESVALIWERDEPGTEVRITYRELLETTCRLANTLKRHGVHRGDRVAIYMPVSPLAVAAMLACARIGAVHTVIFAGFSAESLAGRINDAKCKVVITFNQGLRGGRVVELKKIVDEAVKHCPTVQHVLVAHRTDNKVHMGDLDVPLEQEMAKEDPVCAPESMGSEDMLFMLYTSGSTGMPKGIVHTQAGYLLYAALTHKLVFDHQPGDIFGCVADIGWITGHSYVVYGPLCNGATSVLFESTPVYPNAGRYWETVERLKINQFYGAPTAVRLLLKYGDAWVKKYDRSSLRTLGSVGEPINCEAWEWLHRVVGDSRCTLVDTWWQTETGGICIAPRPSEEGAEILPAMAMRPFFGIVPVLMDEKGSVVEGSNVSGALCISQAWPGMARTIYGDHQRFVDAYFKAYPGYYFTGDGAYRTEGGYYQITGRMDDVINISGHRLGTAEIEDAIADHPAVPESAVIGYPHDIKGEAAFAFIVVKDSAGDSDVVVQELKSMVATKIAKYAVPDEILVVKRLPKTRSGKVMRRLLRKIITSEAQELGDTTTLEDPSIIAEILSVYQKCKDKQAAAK
The data set can be described thus: TranScreener AMP biochemical assay of ACSS1 activity. The note with it: regardless of the substrate (acetate or propionate). The procedure, abridged: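 Test compound was serially diluted in DMSO and added to ACSS1 (2 nM) or ACSS3 (25 nM). Acetate reaction: HEPES pH 7.4 buffer with 140 mM NaCl; final 5 mM acetate, 50 μM ATP, 5 μM CoA. Propionate reaction: HEPES/KCl/CHAPS buffer; final 5 mM propionate, 10 μM ATP, 100 μM CoA. Incubation 120 min, then AMP detected by terbium-antibody/tracer TR-FRET after 30 min. Percent inhibition was set against no-enzyme and DMSO controls.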

The test system of data set [8] is SKBr3 cells. Nature of the data set: Growth of SKBr3 cells. Type of data set: cell-based, human. The note with it: SKBr3, 10 μM, 72 hours, H1 conditions, 200 μM sodium acetate.
For data set [9], the system named is BT474 cells. The data set can be described thus: Growth of BT474 cells. As to conditions: BT474, 10 μM, 72 hours, H1 conditions, 200 μM sodium acetate. Format: cell-based, human.
Data set [10] relates to SKBr3 cells. Nature of the data set: 13C2-acetate labeling of palmitate in SKBr3 cells. Format: cell-based, human. The note with it: SKBr3, 100 μM 13C2-acetate, 24 hr, N10 and H1 conditions. The procedure, abridged: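 SKBr3 cells were grown 24 h in serum-like modified Eagle's medium with 100 μM 13C2-acetate, either in N10 (normoxia, 10% dialyzed FBS) or H1 (1% O2, 1% dialyzed FBS), with vehicle or test compound. Lipids were extracted with methanol/chloroform/PBS, saponified in 0.3 M KOH in 90% methanol at 70°C for 1 h, then hexane-extracted. Palmitate labeling was measured by C18 LC-MS; mean ± S.D., n = 3.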

The subject of data set [11] is A7C11 tumors. Nature of the data set: A7C11 tumor growth in mice. Type of data set: in vivo, mouse. As to conditions: A7C11 (ACSS2 low) tumors. Put shortly:
as §1

Chain of recombinant human ACSS2 (Q9NR19 whole entry): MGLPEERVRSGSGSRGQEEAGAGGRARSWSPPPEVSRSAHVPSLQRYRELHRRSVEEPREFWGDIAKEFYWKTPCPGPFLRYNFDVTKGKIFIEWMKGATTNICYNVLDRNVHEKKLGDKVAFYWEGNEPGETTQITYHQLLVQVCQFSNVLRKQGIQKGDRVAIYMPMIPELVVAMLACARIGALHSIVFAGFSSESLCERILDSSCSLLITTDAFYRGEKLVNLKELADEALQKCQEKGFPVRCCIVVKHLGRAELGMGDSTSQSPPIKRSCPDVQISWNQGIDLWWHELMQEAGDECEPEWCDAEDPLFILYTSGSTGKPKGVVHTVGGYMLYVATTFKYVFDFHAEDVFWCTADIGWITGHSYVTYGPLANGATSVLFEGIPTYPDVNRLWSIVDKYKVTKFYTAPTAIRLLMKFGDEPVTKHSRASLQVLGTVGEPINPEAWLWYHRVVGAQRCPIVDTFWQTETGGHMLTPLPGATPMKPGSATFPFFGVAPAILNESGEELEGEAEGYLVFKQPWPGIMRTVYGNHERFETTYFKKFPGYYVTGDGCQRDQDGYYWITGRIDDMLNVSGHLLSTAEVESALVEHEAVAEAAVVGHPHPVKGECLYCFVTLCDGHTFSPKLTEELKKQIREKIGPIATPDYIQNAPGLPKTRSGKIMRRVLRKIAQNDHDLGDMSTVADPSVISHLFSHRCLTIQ

For `CCn1c(C(O)(c2ccccc2)c2ccccc2)nc2ccc(C(=O)NC[C@@H](C)O)cc21` [VY-3-135, (R)-1-ethyl-2-(hydroxydiphenylmethyl)-N-(2-hydroxypropyl)-1H-benzo[d]imidazole-6-carboxamide], in data set [1], the body weight result is listed as “No significant differences in body weight”. Besides, the solubility in [2] amounted to 21.7 µM (≈ 9.32 µg/mL). In [3], the “potency relative to VY-3-249” value was about 30 fold. In data set [4], the “stability in mouse liver microsomal assay” value is given as “superior stability”. The tumor growth result in [5] is “no further effect on tumor growth”; in [11], “but not WHIM12 and A7C11 tumors”. The absorption result in data set [6] is “completely absorbed by all routes of administration”. The exposure entry in data set [6] is listed as “good exposure”. The “inhibitory activity towards ACSS1” value in data set [7] is “neither VY-3-249 nor VY-3-135 displayed any inhibitory activity”. In addition, the cell growth result in data set [8] and in [9] was “modest growth inhibition” throughout. In data set [10], the “fatty acid (palmitate) synthesis from 13C2-acetate” value is on record as “completely blocked fatty acid synthesis from acetate”.

Usually solubility stands for how much of the substance goes into solution per volume. A higher solubility goes with much dissolved substance.
